Experimental data from ChEMBL document CHEMBL4190282, “The Conjugated Double Bond of Coniferyl Aldehyde Is Essential for Heat Shock Factor 1 Mediated Cytotoprotection” (J Nat Prod, 2017).
Calls of active or inactive are those of the source.

Experiments:
L132 [1] = experiment: Cytoprotective activity against cisplatin-induced cell death in human L-132 cells at 3 uM pretreated for 1 hr followed by cisplatin addition measured after 24 hrs by FACS analysis; format: functional, cell-based
Summary of the method: (§1)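 L132 cells in RPMI with 10% FBS. 1 h pretreatment at 3 μM, then 0.5 μM paclitaxel or 20 μM cisplatin for 24 h, or 10 Gy γ-rays for 48 h. Cells trypsinized, washed, stained with propidium iodide and analysed by flow cytometry. Means ± SD of ≥3 independent experiments, fold-change vs negative control.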

[2] = target: T1, Heat shock factor protein 1 (Homo sapiens) (UniProt Q00613); experiment: Activation of HSF1 in human L132 cells assessed as increase in HSP27 protein levels after 12 hrs by immunoblotting analysis; format: cell-based
T1 sequence (whole entry): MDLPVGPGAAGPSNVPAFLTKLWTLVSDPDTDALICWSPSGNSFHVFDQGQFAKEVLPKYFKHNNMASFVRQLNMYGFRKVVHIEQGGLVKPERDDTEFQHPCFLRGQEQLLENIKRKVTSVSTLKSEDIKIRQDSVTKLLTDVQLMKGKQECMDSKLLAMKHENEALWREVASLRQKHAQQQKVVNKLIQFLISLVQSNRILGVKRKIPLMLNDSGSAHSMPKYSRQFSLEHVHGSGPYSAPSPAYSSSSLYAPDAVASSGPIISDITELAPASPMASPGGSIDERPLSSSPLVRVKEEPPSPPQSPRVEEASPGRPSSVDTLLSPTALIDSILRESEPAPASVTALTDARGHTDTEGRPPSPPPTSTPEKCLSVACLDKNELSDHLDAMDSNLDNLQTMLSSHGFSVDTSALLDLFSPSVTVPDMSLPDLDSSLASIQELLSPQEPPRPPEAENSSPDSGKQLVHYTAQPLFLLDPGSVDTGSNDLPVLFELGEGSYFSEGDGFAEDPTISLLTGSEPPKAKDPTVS
Summary of the method: (§2)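 L132 cells treated at 3 μM for 12 h, or at various doses for 12 h, or at 3 μM over a time course. Lysates resolved by SDS-PAGE, blotted to nitrocellulose, milk-blocked, primary antibodies 18 h at 4 °C, ECL detection. HSP27, HSP70 and Ser326-phospho-HSF1 bands normalized to loading control; ≥3 independent experiments; celastrol 1 μM positive control.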

L132 [3] = experiment: Cytoprotective activity against IR-induced cell death in human L-132 cells at 3 uM pretreated for 1 hr followed by 10 Gy irradiation measured after 48 hrs by FACS analysis; format: functional, cell-based; summary of the method: as §1
[4] = target: T1, Heat shock factor protein 1 (Homo sapiens); experiment: Activation of HSF1 in human L132 cells assessed as increase in HSP27 protein levels at 3 uM by immunoblotting analysis; format: cell-based; conditions: TDE = time-dependent effect; summary of the method: as §2

Measured: Activity

COc1cc(/C=C/C=O)ccc1O [CONIFERYL ALDEHYDE]
active: L132 [1] | [2] Dose-dependent effect | L132 [3]

COc1cc(/C=C/CO)ccc1O [CONIFERYL ALCOHOL]
active: L132 [1] | [4] Tde | L132 [3]
